From PubChem
Apaf1 inhib = inhibitors of human Apaf-1 apoptosome. O14727. reconstituted apoptosome caspase-3 activity, DEVD-Rh110 fluorescence. inhibition, % at 20 µM. 330,000 tested, 0.71% active; active means inhibition of at least 40% at 20 µM
Target sequence (O14727 whole entry, looked up): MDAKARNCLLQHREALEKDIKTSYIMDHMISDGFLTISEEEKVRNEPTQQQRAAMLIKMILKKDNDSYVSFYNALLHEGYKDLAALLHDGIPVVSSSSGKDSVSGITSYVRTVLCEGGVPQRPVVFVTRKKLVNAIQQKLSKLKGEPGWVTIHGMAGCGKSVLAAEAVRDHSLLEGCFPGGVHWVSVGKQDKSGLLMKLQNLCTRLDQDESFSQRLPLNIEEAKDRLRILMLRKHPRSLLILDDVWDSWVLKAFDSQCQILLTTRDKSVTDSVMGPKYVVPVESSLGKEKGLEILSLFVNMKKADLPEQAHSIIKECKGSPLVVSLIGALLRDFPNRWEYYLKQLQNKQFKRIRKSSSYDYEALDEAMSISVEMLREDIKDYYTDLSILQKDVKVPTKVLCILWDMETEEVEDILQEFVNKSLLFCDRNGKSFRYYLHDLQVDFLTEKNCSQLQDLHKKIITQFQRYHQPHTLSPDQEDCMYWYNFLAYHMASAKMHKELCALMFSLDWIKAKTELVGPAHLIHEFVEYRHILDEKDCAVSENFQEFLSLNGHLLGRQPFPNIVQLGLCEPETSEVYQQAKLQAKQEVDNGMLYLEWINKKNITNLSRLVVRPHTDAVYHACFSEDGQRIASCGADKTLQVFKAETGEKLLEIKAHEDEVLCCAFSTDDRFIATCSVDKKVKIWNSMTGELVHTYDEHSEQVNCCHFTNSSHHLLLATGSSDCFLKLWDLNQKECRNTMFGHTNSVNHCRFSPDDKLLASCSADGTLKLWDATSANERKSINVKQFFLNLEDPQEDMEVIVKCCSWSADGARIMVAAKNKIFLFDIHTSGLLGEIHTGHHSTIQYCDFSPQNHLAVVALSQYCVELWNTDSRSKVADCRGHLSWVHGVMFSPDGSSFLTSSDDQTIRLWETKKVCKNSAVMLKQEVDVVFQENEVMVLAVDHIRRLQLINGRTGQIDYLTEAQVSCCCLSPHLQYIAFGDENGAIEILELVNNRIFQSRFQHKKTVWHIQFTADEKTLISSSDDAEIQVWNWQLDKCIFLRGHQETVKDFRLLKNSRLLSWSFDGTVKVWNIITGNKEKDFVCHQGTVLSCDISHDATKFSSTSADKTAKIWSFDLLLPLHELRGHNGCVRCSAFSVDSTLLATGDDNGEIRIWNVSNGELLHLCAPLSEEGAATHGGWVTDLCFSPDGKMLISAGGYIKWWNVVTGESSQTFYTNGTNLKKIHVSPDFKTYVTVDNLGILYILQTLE
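System – cell-free apoptosome with Apaf-1, procaspase-3 and caspase-9 · Buffer or medium – pH 7.5 Hepes buffer with CHAPS, BSA, DTT · Also added – cytochrome c with DEVD-Rh110 · Times – 30 min compound preincubation, 50 min activation, room temperature · Technique – Rh110 fluorescence intensity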
PAFAH2 inh = inhibitors of human PAFAH2 | inhibition, % at 3.39 µM | 340,000 tested, 0.99% active | Q99487 | recombinant PAFAH2, FP-rhodamine activity probe, fluorescence polarization;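 active means inhibition above the mean over all tested compounds plus 3 SD, cut at about 30% in these data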;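 further: inhibitors block probe labeling of enzyme so polarization drops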
PAFAH1B3 inh = blocks human PAF acetylhydrolase 1B catalytic subunit 3; inhibition, % at 3.39 µM; AID 492972; 340,000 tested, 0.28% active; recombinant PAFAH1B3, FP-rhodamine probe, fluorescence polarization; Q15102;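 active means inhibition above the screen-wide average of all tested compounds plus 3 SD, cut at about 25% in these data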
pPAFAH FP inh = inhibitors of human plasma PAF acetylhydrolase (pPAFAH); Q13093; recombinant pPAFAH, FP-rhodamine probe fluorescence polarization; inhibition, % at 3.39 µM; 330,000 tested, 1.5% active; AID 463082;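 active means inhibition above the mean inhibition across the screen plus 3 SD, cut at about 25% in these data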;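 further: inhibitors block binding of the rhodamine activity-based probe so polarization drops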
PAFAH1B2 inh = PAFAH1B2 (human) inhibition; P68402; recombinant PAFAH1B2, FP-rhodamine activity probe, fluorescence polarization; inhibition, % at 3.39 µM; 340,000 tested, 1.2% active; AID 492953;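 active means inhibition above the mean of all tested compounds plus 3 SD, cut at about 24% in these data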
Large screens that a line does not name were inactive. This is a sample that favours compounds with a hit; in the whole collection about 3.1% have one here.

Cc1ccc(NC(=O)C2Cc3ccccc3C(=O)O2)cc1 (configuration not stated)	none
CCOc1ncccc1C(=O)OCC(=O)NC1CCCCC1	PAFAH2 inh 79, pPAFAH FP inh 31
Cc1ccc(S(=O)(=O)Oc2ccc(/C=C3/C(=N)N4C(=NC3=O)SN=C4S(C)(=O)=O)cc2)cc1	PAFAH1B2 inh 50.0
CCOC(=O)C1CCN(S(=O)(=O)c2ccc(OC)c(C(=O)N3CCCCCC3)c2)CC1	none
O=C(COC(=O)c1sc2ccccc2c1Cl)NC1CCCCC1	pPAFAH FP inh 31
COc1ccc(NC(=O)COC(=O)c2ccc(-n3nc(C)cc3C)cc2)cc1OC	pPAFAH FP inh 27.2
Cc1ccsc1/C=C/C1=Cc2c(sc(NC(=O)CSc3n[nH]c(N)n3)c2C#N)C(C)(C)C1	pPAFAH FP inh 32.3
C=C(C)C(=O)N1CCN(C(=O)C(=C)C)c2ccccc21	none (no result: Apaf1 inhib, pPAFAH FP inh)
Nc1nonc1-n1nnc(C(=O)N/N=C/c2cc(Cl)ccc2O)c1CN1CCCCCC1	none
CC1CNC(=S)N(c2ccccc2)C1=O (configuration not stated)	none (no result: Apaf1 inhib, pPAFAH FP inh)
CCN1C(=O)/C(=C\c2ccc(-c3ccc([N+](=O)[O-])cc3OC)o2)SC1=Nc1cccc(C(=O)O)c1	PAFAH1B2 inh 24.2 (no result: Apaf1 inhib, pPAFAH FP inh)
O=C(CCNS(=O)(=O)c1ccc(Cl)cc1)N1CCOCC1	none
Cc1ccc(C(=O)N(C)Cc2ccccc2)cc1S(=O)(=O)N1CCOCC1	none
Cc1cc(NC(=O)COC(=O)C2CSC3(C)CCC(=O)N23)ccc1Br (configuration not stated)	none
Cn1nc(-c2ccc(Cl)cc2)c2cc(C(=O)NCCCN3CCCC3)sc21	Apaf1 inhib 49
CC1CC(C)CN(C(=O)CN2C(=O)NC(c3ccccc3)(c3ccccc3)C2=O)C1 (configuration not stated)	PAFAH1B2 inh 26.1
COc1cccc(/C=N/Nc2snc(SC)c2C#N)c1O	PAFAH2 inh 33, pPAFAH FP inh 29
O=C(NCc1ccc(N2CCCC2=O)cc1)c1ccc(F)cc1	none
O=C1CCCC/C1=C\Nc1ccc(O)cc1	pPAFAH FP inh 26.1
Cc1onc(-c2c(F)cccc2Cl)c1C(=O)Nc1cccc(S(=O)(=O)NC2=NCCC2)c1	none
C[C@H](NC(=O)c1nc[nH]c1C(=O)NCC(=O)OCc1ccccc1)c1ccccc1	PAFAH1B2 inh 34.0
CCOC(=O)/C=C/C(=O)OCC(=O)Nc1ccc([N+](=O)[O-])cc1	none
O=C(COc1ccc(S(=O)(=O)N2CCCC2)cc1)N1CCCC1	pPAFAH FP inh 31
Nc1nnc(CC(=O)N/N=C/c2cc([N+](=O)[O-])cc(Br)c2O)s1	pPAFAH FP inh 27.6, PAFAH1B2 inh 24.7
Cc1ccc(SC(C)c2nc(-c3cccnc3)no2)cc1 (configuration not stated)	PAFAH1B2 inh 27
O=C(COC(=O)c1ccc(Br)o1)Nc1ncc(Cl)cc1Cl	none
CC(Sc1n[nH]c(N)n1)C(=O)C12CC3CC(CC(C3)C1)C2 (configuration not stated)	PAFAH1B2 inh 27
O=S(=O)(NC12CC3CC(CC(C3)C1)C2)c1ccc(F)cc1	PAFAH1B2 inh 28.3
CCOc1ccc2[nH]c(=O)c(CN(Cc3nnnn3Cc3ccco3)C3CCCCC3)cc2c1	none
COc1ccc(NC(=O)C2CC2)cc1S(=O)(=O)N1CCOCC1	none
Cc1cccc(N2CCN(c3ccc4cc(S(=O)(=O)N5CCCCC5)ccc4n3)CC2)c1C	none
Cc1cccc(C(=O)NC(=S)Nc2c(C)n(C)n(-c3ccccc3)c2=O)c1	none (no result: Apaf1 inhib)
Cc1ccc(/C=N/n2c(COc3ccccc3)n[nH]c2=S)cc1	none
COC(=O)c1sc2nc(C)cc(C)c2c1N	none
CCCNS(=O)(=O)c1ccc(N2CCCC2=O)c([N+](=O)[O-])c1	none
COc1ccc2oc(C(=O)OCC(=O)Nc3ccc(NC(C)=O)cc3)c(C)c2c1	none
Cc1cc(C)n(-c2ccc(C(=O)OCC(=O)Nc3ccc(Cl)c(S(=O)(=O)N(C)C)c3)cc2)n1	PAFAH2 inh 72.7, pPAFAH FP inh 25.0
COc1ccc(OC)c(S(=O)(=O)N2CCC(C(=O)NCc3ccncc3)CC2)c1	none
O=C(c1ccc(-c2cccc(C(F)(F)F)c2)o1)N1CCN(c2ccccc2O)CC1	none
O=C(O)c1ccc(N/N=C/c2cn(Cc3ccc(F)cc3)c3ccccc23)cc1	pPAFAH FP inh 28.9
CCn1c(CSCc2ccc(F)cc2)nnc1SCC(=O)NCc1ccccc1	PAFAH1B2 inh 29.9
CC1CCN(S(=O)(=O)c2ccc(NC(=O)[C@@H]3CCCN3C(=O)c3cccs3)cc2)CC1	pPAFAH FP inh 25, PAFAH1B2 inh 37
Cc1ccc(SCCNC(=O)c2ccc(C)c(S(=O)(=O)Nc3cccc(C)c3)c2)cc1	pPAFAH FP inh 30
c1ccc(CNc2nc(CN3CCOCC3)nc3scc(-c4ccccc4)c23)cc1	pPAFAH FP inh 34.5
CC1=NN(c2ccccc2)C(=O)/C1=C\C=C\c1ccccc1	none (no result: PAFAH2 inh, PAFAH1B3 inh, PAFAH1B2 inh)
CN(C(=O)c1cc(COc2c(F)cccc2F)on1)C1CCOC1 (configuration not stated)	none
CCOc1ccc(NC(=O)CN(C)C(=O)c2ccc(OCC(=O)N3CCOCC3)c(OC)c2)cc1OCC	none (no result: Apaf1 inhib, pPAFAH FP inh)
CCOC(=O)c1c(NC(=O)/C=C/C(=O)O)sc(C)c1-c1ccc(F)cc1	pPAFAH FP inh 26
O=C(COC(=O)c1cccnc1Cl)NC1CCCc2ccccc21 (configuration not stated)	none
Cc1ccsc1C(=O)OCC(=O)Nc1ccc(Cl)cc1C(F)(F)F	PAFAH2 inh 51, pPAFAH FP inh 33
Cc1ccc(SCCNC(=O)c2ccccc2)cc1	PAFAH1B2 inh 27
COc1ccc2[nH]c3c(C)c4ccncc4c(C)c3c2c1	Apaf1 inhib 76
Cn1nccc1C(=O)OCC(=O)Nc1ccccc1Cl	none (no result: pPAFAH FP inh)
CCc1ccc(CNC(=O)CCn2ccc3cc(S(=O)(=O)N4CCCC4)ccc32)cc1	none
Cn1cc(C(=O)Nc2ccc(C#N)cc2)c2ccccc2c1=O	none
O=C(N[C@@H](Cc1ccc(Br)cc1)C(=O)O)OCC1c2ccccc2-c2ccccc21	PAFAH1B2 inh 70.2
COc1ccc(C(=O)NCCSc2ccc(C)cc2)cc1	none
Clc1ccccc1/C=C/c1ccnc2ccccc12	pPAFAH FP inh 31
CCCCN(CC)C(=O)Cc1c(C(=O)O)[nH]c2ccc(Cl)cc12	PAFAH1B2 inh 50
